Experimental data of several laboratories.
Cell line: HepG2
Effect on: cell growth or viability

Cc1cc(=O)oc2ccc(-c3cc(-c4cccs4)nc(N)n3)c(O)c12  inhibition (MTT; 2 µg/mL; 72 h): 0%
Fc1ccc(-c2nc3ccccc3n2Cc2ccccc2)cc1  IC50 (MTT): 45.9 µM
Cc1ccc(-c2cc(-c3ccc4oc(=O)cc(C)c4c3O)nc(N)n2)cc1  inhibition (MTT; 128 µg/mL; 72 h): 27%
Cc1ccc(/C=N/NC(=O)c2ccc(Nc3cc(C)nc4c(O)cccc34)cc2)cc1  inhibition (MTT; 20 µM): 41.3%
COc1cccc(-c2nc3ccccc3[nH]2)c1  IC50 (MTT; 48 h): 47.1 µM
CCOC(=O)c1ccc(N2C(N)=C(C#N)C3(C(=O)Nc4ccccc43)C(C#N)=C2O)cc1 (centres unmarked)  viability (MTT; 25 µM; 24 h): 23.5%
CC(=O)Nc1cccc(-n2c(=O)n(C3CC3)c(=O)c3c(Nc4ccc(I)cc4F)n(C)c(=O)c(C)c32)c1  viability (resazurin; 390 pM; 72 h): 103%
CCOC(=O)c1ccc(-n2c(-c3ccc(C)cc3)cc(-c3ccc(O)cc3)c(C#N)c2=O)cc1  viability (MTT; 1.56 µM; 24 h): 100%
Cc1ccc2nc(-c3ccc([N+](=O)[O-])cc3)[nH]c2c1  IC50 (MTT; 48 h): 18.6 µM
O=C(CN1C(=O)/C(=C/c2cccc(Br)c2)SC1=S)Nc1ccccc1  inhibition (MTT; 10 µM): 12.7%
Cc1cc(Nc2ccc(C(=O)N/N=C/c3ccccc3)cc2)c2cccc(O)c2n1  inhibition (MTT; 20 µM): 48.9%
Cc1cc(=O)oc2ccc(-c3cc(-c4ccc(Cl)cc4)nc(N)n3)c(O)c12  inhibition (MTT; 32 µg/mL; 72 h): 65%
CN(C)C/C=N/NC(=O)Nc1cc2c(Nc3ccc(F)c(Cl)c3)ncnc2cc1O[C@H]1CCOC1  IC50 (MTT; 72 h): 3.08 µM
CCOC(=O)c1cn(CC)c2cc(N3CCC(C)CC3)c(F)cc2c1=O  EC50 (ATP luminescence; 48 h): > 40 µM
CCOC(=O)c1ccc(-n2c(N)c(C#N)c(CC#N)c(C#N)c2=O)cc1  viability (MTT; 100 µM; 24 h): 24.5%
CCn1cc(-c2nc(C)no2)c(=O)c2cc(F)c(N3CCN(C)CC3)cc21  EC50 (ATP luminescence; 48 h): > 40 µM
O=C(CN1C(=O)/C(=C/c2ccc(O)cc2)SC1=S)Nc1ccccc1  inhibition (MTT; 10 µM): 31.6%
CSc1ccc(-c2nc3ccc(C)cc3n2Cc2ccccc2)cc1  IC50 (MTT): 17.7 µM
COc1ccc(NC(=O)c2c(Nc3ccccc3)sc(C#N)c2NC(=O)CNc2ccccc2[N+](=O)[O-])cc1  viability (SRB; 100 µM; 48 h): 89.7%
O=C(CN1C(=O)/C(=C/C2CC2)SC1=S)Nc1ccccc1  inhibition (MTT; 10 µM): 11%
CCn1cc(-c2nc(C)no2)c(=O)c2cc(F)c(N3CCC(C(C)C)CC3)cc21  EC50 (ATP luminescence; 48 h): > 40 µM
CC(C)(CO)Cn1nc(-c2ccc3nc(OCC(F)(F)F)ccc3c2)c2c(N)ncnc21  GI50: > 10 µM
COc1ccc(NC(=O)c2c(Nc3ccccc3)sc(C(=O)NN=Cc3ccccc3)c2NC(C)=O)cc1  viability (SRB; 0.1 µM; 48 h): 78.1%
O=C(CN1C(=O)/C(=C/c2ccco2)SC1=S)Nc1ccccc1  inhibition (MTT; 10 µM): 18.6%
COc1ccc(NC(=O)c2c(Nc3ccccc3)sc(C#N)c2NC(=O)CNc2ccc(Br)cc2)cc1  viability (SRB; 0.1 µM; 48 h): 70.4%
COc1ccc(-c2cc(-c3ccc4oc(=O)cc(C)c4c3O)nc(N)n2)cc1  inhibition (MTT; 128 µg/mL; 72 h): 40%
COc1ccc(C=NNC(=O)c2sc(Nc3ccccc3)c(C(=O)Nc3ccc(OC)cc3)c2NC(C)=O)cc1  viability (SRB; 1 nM; 48 h): 102%
Cc1cc(=O)oc2ccc(-c3cc(-c4ccccc4)nc(N)n3)c(O)c12  inhibition (MTT; 32 µg/mL; 72 h): 5%
COc1ccc(NC(=O)c2c(Nc3ccccc3)sc(C(=O)NN=Cc3cc(OC)c(OC)c(OC)c3)c2NC(C)=O)cc1  viability (SRB; 1 nM; 48 h): 97.3%
COc1ccc(-c2nc3ccc(C)cc3[nH]2)cc1OC  IC50 (MTT; 48 h): 43.6 µM
CCOC(=O)c1ccc(-n2c(C)cc(/C=C/c3ccc(OCC)cc3)c(C#N)c2=O)cc1  viability (MTT; 100 µM; 24 h): 40.7%
CCn1cc(-c2nc(C)no2)c(=O)c2cc(F)c(N3CCCC(C)C3)cc21 (centres unmarked)  EC50 (ATP luminescence; 48 h): > 40 µM
Cc1ccc2nc(-c3ccc(Cl)cc3)n(Cc3ccccc3Cl)c2c1  IC50 (MTT): 47.9 µM
COc1ccc(NC(=O)c2c(Nc3ccccc3)sc(C(=O)NN=Cc3ccc(OC)c(O)c3)c2NC(C)=O)cc1  viability (SRB; 10 µM; 48 h): 31.6%
CCOC(=O)c1ccc(NC(=O)C2=C3C(=Nc4ccccc43)NC2=O)cc1  viability (MTT; 25 µM; 24 h): 56.3%
O=C(CN1C(=O)/C(=C/c2ccc[nH]2)SC1=S)Nc1ccccc1  inhibition (MTT; 10 µM): 9.65%
COc1ccc(NC(=O)c2c(Nc3ccccc3)sc(C#N)c2NC(=O)CNc2ccc(O)cc2)cc1  viability (SRB; 10 nM; 48 h): 92.1%
COc1ccc(/C=C2\SC(=S)N(CC(=O)Nc3ccccc3)C2=O)cc1  inhibition (MTT; 10 µM): 13.6%
CCn1cc(-c2nc(C)no2)c(=O)c2cc(F)c(N3CCCCC3)cc21  EC50 (ATP luminescence; 48 h): > 40 µM
COc1ccccc1/C=C1\SC(=S)N(CC(=O)Nc2ccccc2)C1=O  inhibition (MTT; 10 µM): 25.6%
COc1ccc(NC(=O)c2c(Nc3ccccc3)sc(C(=O)NN=Cc3ccc(Cl)cc3)c2NC(C)=O)cc1  viability (SRB; 10 nM; 48 h): 95.2%
Cc1cc(=O)oc2ccc(-c3cc(-c4cccc(Cl)c4)nc(N)n3)c(O)c12  inhibition (MTT; 2 µg/mL; 72 h): 0%
Cc1ccc2nc(-c3c(F)cccc3Cl)[nH]c2c1  IC50 (MTT; 48 h): > 100 µM
COc1cc2ncnc(Nc3ccc(F)c(Cl)c3)c2cc1NC(=O)N/N=C/c1cccn1CCN(C)C  IC50 (MTT; 72 h): 0.11 µM
CCOC(=O)c1ccc(-n2c(C)cc(C)c(C#N)c2=O)cc1  viability (MTT; 25 µM; 24 h): 64.7%
Cc1ccc2nc(-c3ccc([N+](=O)[O-])cc3)n(Cc3ccccc3Cl)c2c1  IC50 (MTT): 34.3 µM
CCN(CC)C/C=N/NC(=O)Nc1cc2c(Nc3ccc(F)c(Cl)c3)ncnc2cc1OC  IC50 (MTT; 72 h): 2.15 µM
